ChEMBL document CHEMBL1122627, “Synthesis of certain hydroxy analogues of the antimalarial drug primaquine and their in vitro methemoglobin-producing and glutathione-depleting activity in human erythrocytes” (1984)
Several values for one entry are separate records, joined by “and”; a condition that tells them apart may be missing. Equal entries are not always repeated.

Experiments:
Format in all cases: functional
Homo sapiens [1] = species: Homo sapiens; assay: In vitro methemoglobin (metHb) forming activity in normal human erythrocytes.
In short: (§1)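 Blood (30–40 mL) from normal or G6PD-deficient human volunteers, anticoagulated with sodium edetate. Washed erythrocytes suspended to 50% in buffered dextrose saline, incubated with each compound at 37 °C for 2 h. Reaction stopped on ice for 5 min. Cells spun at 1500g for 10 min at 5 °C, washed twice in ice-cold buffered saline dextrose, resuspended to 50%.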

Homo sapiens [2] = species: Homo sapiens; assay: In vitro decreasing the GSH content in normal in human erythrocytes at 0.01 mM; in short: as §1
Homo sapiens [3] = species: Homo sapiens; assay: In vitro methemoglobin (metHb) forming activity in normal human erythrocytes at 0.05 mM; in short: as §1
Homo sapiens [4] = species: Homo sapiens; assay: In vitro decreasing the GSH content in normal in human erythrocytes at 0.05 mM; in short: as §1
Homo sapiens [5] = species: Homo sapiens; assay: In vitro methemoglobin (metHb) forming activity in Glucose-6-phosphate dehydrogenase- (G6PD-) deficient human erythrocytes at 0.05 mM; in short: as §1

Compound	Methemoglobin (Homo sapiens [1]) [%]	GSH level (mg) (Homo sapiens [2])	Methemoglobin (Homo sapiens [3]) [%]	GSH level (Homo sapiens [4])	Methemoglobin (Homo sapiens [5])
CC(CCCN)Nc1cc(O)cc2cccnc12 (stereo unspecified)	1.1	63.8% and 45.8%	1.1	63.4% and 44.8%	1.7% and 1.2%
COc1cc(N)c2ncccc2c1O			34.2		43.8% and 22.3%
Nc1cc(O)c(O)c2cccnc12 [5,6-DIHYDROXY-8-AMINOQUINOLINE]	4.8		22.3		
CC(CCCN)Nc1cc(O)c(O)c2cccnc12 (stereo unspecified) [5-HYDROXYDESMETHYLPRIMAQUINE]	4.2		16.3		
COc1cc(NC(C)CCCN)c2ncccc2c1O (stereo unspecified) [5-HYDROXYPRIMAQUINE]	3.4		12.8		
COc1cc(NC(C)CCCN)c2ncccc2c1 (stereo unspecified) [PRIMAQUINE]			1	60% and 47.4%	1.3%
